MIN6 prolif – inducers of beta-cell replication in MIN6 cells. proliferation, % at 10 µM. 330,000 compounds, 0.29% hits. MIN6 cells proliferation, ATPlite luminescence, 48 h; cells starved in 0.2% serum; 100% = growth in 10% serum;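 active means compounds whose signal lies at least 3.5 SD above the mean of all wells on their plate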;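 further: 0% = DMSO-treated cells in low-serum medium and 100% = 10% serum control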
FLuc inhib CS – counter-screen for luciferase assay inhibitors: firefly luciferase inhibition. 200,000 compounds, 1.5% hits. ATPLite firefly luciferase biochemical luminescence, 10 min. P08659. inhibition, % at 10 µM. AID 1006;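 active means inhibition above about 50% when tested at 10 µM, limit read from the data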
Target sequence (P08659 whole entry, looked up): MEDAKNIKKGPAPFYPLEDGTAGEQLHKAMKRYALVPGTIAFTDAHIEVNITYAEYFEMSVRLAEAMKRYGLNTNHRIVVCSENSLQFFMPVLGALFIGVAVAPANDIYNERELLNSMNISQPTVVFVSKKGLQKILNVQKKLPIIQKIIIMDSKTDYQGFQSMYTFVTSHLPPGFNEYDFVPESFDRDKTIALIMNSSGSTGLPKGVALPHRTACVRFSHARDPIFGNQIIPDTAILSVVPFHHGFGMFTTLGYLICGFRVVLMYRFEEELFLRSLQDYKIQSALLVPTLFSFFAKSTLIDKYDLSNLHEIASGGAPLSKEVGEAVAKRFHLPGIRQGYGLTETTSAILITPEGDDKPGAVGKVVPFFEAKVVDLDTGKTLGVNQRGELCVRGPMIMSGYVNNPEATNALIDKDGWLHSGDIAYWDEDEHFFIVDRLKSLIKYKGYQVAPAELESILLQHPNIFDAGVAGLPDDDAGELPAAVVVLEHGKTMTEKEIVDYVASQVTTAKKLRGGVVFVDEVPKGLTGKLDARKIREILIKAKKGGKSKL
FLuc act counter – affects firefly luciferase, flagging false hits in luciferase stimulation screens | P08659 | ATPlite luciferase biochemical, luminescence, 10 min; 0 = ATP-free wells, 1 = DMSO control | activation factor at 10 µM | 200,000 tested, under 10 active | AID 1027;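 active means luciferase activation factor, scaled between plate controls, of at least 2 with compound at 10 µM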
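System: luciferase plus luciferin reagent, cell-free; medium: PBS as buffer for the ATP substrate; dosing: test compounds dosed from 2 mM stocks in 100% DMSO; timing: 10 min post-reagent at room temperature; measured by: luminescence measurement of luciferase light output; evaluation: luciferase activation, seen as luminescence increase over controls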
hiPSC survival – enhancers of human iPSC single-cell survival; AID 602274; survival enhancement, % at 20 µM; hiPSC single-cell survival, ATPlite luminescence; 100% = ROCK inhibitor wells, 0% = DMSO; 360,000 compounds, 0.044% hits; in the data active means survival enhancement above about 18%;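 further: cells exposed to compounds for 16 hours before the ATP read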
PPC-1+TRAIL kill – kills PPC-1 cancer cells in the presence of TRAIL | 220,000 compounds, 0.41% hits | AID 1443 | PPC-1 cells + TRAIL, ATPLite viability luminescence | cell killing (% activity), % at 4 µM or 5 µM;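 active means cell killing above 50% in the first pass at 4 µM, then a duplicate retest at 5 µM averaging 50% or more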;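 further: plate controls were cells with TRAIL plus DMSO for no effect and medium-only wells lacking cells for full effect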
C8 TRAIL sens – sensitizes caspase-8 expressing cells to TRAIL; 360,000 compounds, 1% hits; inhibition (viability loss, TRAIL sensitization), % at 10 µM; NB7+C8 cells + TRAIL, ATPlite viability luminescence;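 active means compounds causing at least 50% loss of cell viability in the single-dose screen, relative to plate controls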
PPC1 cytotox – PPC-1 cell cytotoxicity; 1,200 compounds, 50% hits; PPC-1 viability, ATPlite luminescence, overnight; cytotoxicity, % at 5 µM; shares compounds with PPC-1+TRAIL kill; AID 1447;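 active means reconfirmed compounds whose average cytotoxicity reaches 50% or more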;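 further: 0% = DMSO-treated cells and 100% = wells holding medium but no cells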
* hit, by the source's call; . = no result shown. Hits are enriched below; roughly 1.8% of the tested compounds scored in any of these assays.

SMILES | MIN6 prolif | FLuc inhib CS | FLuc act counter | hiPSC survival | PPC-1+TRAIL kill | C8 TRAIL sens | PPC1 cytotox
c1ccc2c(c1)CCN(c1nc3cc4c(cc3s1)OCCO4)C2 | -5.6 | 89.1* | 0.1 | -3.0 | 84.4* | 75.0* | 84.4*
CN(C)c1ccc(NC2=C(Cl)C(=O)c3ccccc3C2=O)cc1 | -5.8 | 44.2 | 0.6 | -5.0 | 35.1 | 70.3* | 40.1
CC(NC(=O)CN1CCN(C(=O)c2cccs2)CC1)c1ccc(F)cc1F (centres undefined) | 0.4 | . | . | 0.0 | . | 8.6 | .
CC(=O)Nc1ccc(S(=O)(=O)NC2(C(F)(F)F)C(=O)Nc3c2c(=O)n(C)c(=O)n3C)cc1 (centres undefined) | 0.3 | -2.6 | 1 | 0.6 | 2.0 | -5.5 | -2.3
NN=C1c2ccccc2-c2ccc(N)cc21 | . | . | . | -0.6 | . | -20.3 | .
Cc1nn(C2CCS(=O)(=O)C2)c(C)c1CN(C)C(=O)c1ccccc1 (centres undefined) | -2.8 | . | . | 0.3 | . | -13.8 | .
Cn1nc(-c2ccccn2)nc2c(=O)n(C)c(=O)nc1-2 | -7.6 | . | . | -0.2 | 30.5 | 96.0* | 36.0
C[C@@H]1CN([C@@H](C)CO)C(=O)CCCn2nncc2CO[C@@H]1CN(C)C(=O)NC1CCCCC1 | . | . | . | 0.5 | . | -4.7 | .
CCN(CCn1cccn1)Cc1nc(-c2ccccc2)no1 | -3.2 | -0.4 | 1 | 0.1 | -14.8 | 1.0 | .
NC(=O)c1ccccc1N/C=C/C(=O)c1ccc(F)cc1 | -3.4 | 89.5* | 0.1 | -5.4 | 63.4* | 71.2* | 57.8*
OCC1CCCN(C(=S)Nc2ccc(Oc3ccccc3)cc2)C1 (centres undefined) | -3.5 | 5.8 | 0.9 | -0.9 | 15.8 | 5.8 | .
C=CCN(CC=C)S(=O)(=O)c1ccc(NC(=O)COc2ccccc2OC)cc1 | -2.2 | -2.5 | 1 | -1.7 | 8.0 | -8.7 | 1.7
CCNC(=O)N1CCNC(=O)C1CC(=O)OC (centres undefined) | -1.8 | 3.8 | 1 | 1.0 | 0.8 | 0.8 | 9.2
O=C(NCc1cccc(Cl)c1)c1ccc2c(c1)OCCO2 | -0.5 | . | . | 0.0 | . | -0.9 | .
CC(C)CC(=O)Nc1cccc(-c2cn3ccsc3n2)c1 | -0.5 | 47.7 | 0.5 | -2.4 | 33.5 | 10.8 | .
CCOC(=O)Cc1csc(NC(=O)/C=C/c2ccc(OC)cc2)n1 | -5.0 | 76.4* | 0.2 | -4.0 | 56.2* | 72.4* | 56.5*
O=C(c1cnc(Cl)c(Cl)c1)N1CCN(S(=O)(=O)c2cccs2)CC1 | . | . | . | 4.2 | . | -29.8 | .
Cc1cc(Cl)n2nc(C)c(-c3ccc(Cl)cc3)c2n1 | -6.8 | -3.8 | 1 | 21.3* | 54.4* | 40.7 | 34.5
CCOC(=O)[C@]12CCC=C1N(Cc1ccc(Cl)cc1Cl)C(=O)[C@H](CC(=O)NCc1ccccc1)C2 | . | . | . | -0.4 | . | 10.0 | .
Nc1ccc2nc(-c3ccccc3)sc2c1 | -5.4 | 90.0* | 0.1 | -6.4 | 68.5* | 76.0* | 68.3*
O=C(/C=C/c1ccccc1)c1c[nH]c2ccccc12 | -6.0 | . | . | -0.6 | 61.0* | 57.6* | 66.1*
COc1ccc(C(C)NC(=O)C2CCCO2)cc1OC (centres undefined) | 1.3 | -18.8 | 1.2 | 0.6 | -6.3 | -1.1 | -10.7
Nc1ccc(-c2nc3cc(N)ccc3s2)cc1 | -6.3 | 88.7* | 0.1 | -0.8 | 48.0 | 60.1* | 54.0*
Cc1nc(Nc2ccc(C(=O)O)cc2)sc1-c1ccccc1 | -0.7 | 44.7 | 0.6 | -1.3 | 27.5 | 14.6 | .
CCC(NC(=O)c1ccccc1NC(=O)c1ccc(C)cc1)C(=O)O (centres undefined) | -4.0 | 28.0 | 0.7 | -0.4 | 15.9 | -1.5 | 6.9
SMILES | MIN6 prolif | FLuc inhib CS | FLuc act counter | hiPSC survival | PPC-1+TRAIL kill | C8 TRAIL sens | PPC1 cytotox
O=C1C(Cl)=C(Nc2ccc3cn[nH]c3c2)C(=O)c2ccccc21 | . | . | . | 15.0 | 75.7* | 72.2* | 69.3*
CC1CCC(C(C)C)C(OC(=O)Cn2c(-c3ccc(Br)cc3)[n+](C)c3ccccc32)C1 (centres undefined) | -6.9 | -3.6 | 1 | -3.6 | 49.7 | 35.4 | .
CC1=NNC(=O)C1CC(=O)N/N=C/C=C/c1ccccc1 (centres undefined) | -2.8 | . | . | 2.6 | 21.3 | -5.2 | .
CCCCCCCCCn1ccc(=N)cc1 | -3.3 | . | . | -0.7 | -5.2 | 31.6 | -9.1
Cc1ccn2c(C(=O)N/N=C/c3ccc(CNC(=O)C(=O)Nc4ccc(C)c(C)c4)o3)c(C)nc2c1 | 0.0 | 22.6 | 0.8 | . | -1.2 | . | .
O=C(NCc1ccco1)c1cccc2c1C(=O)c1ccc(/C=C/c3ccccc3)cc1S2(=O)=O | -4.3 | . | . | 1.9 | . | 15.0 | .
O=C(Nc1ccc(-c2cn3ccsc3n2)cc1)C1CCCC1 | 0.0 | 88.0* | 0.1 | -8.2 | 72.6* | 78.9* | 73.3*
CCOc1ccccc1/C=N/Nc1ccnc(=O)[nH]1 | -4.7 | . | . | 0.9 | . | 1.2 | .
CC(C)(C)c1ccc(-n2ncc3c2CCCC3NC(=O)CCCn2cncn2)cc1 (centres undefined) | -0.9 | . | . | -0.5 | . | 10.3 | .
NC(=O)c1ccccc1N/C=C/C(=O)c1ccc(Cl)cc1Cl | . | 95.8* | 0 | -3.2 | 80.7* | 90.0* | 80.9*
CCC(=O)Nc1cccc(-c2cn3ccsc3n2)c1 | -3.4 | 22.4 | 0.8 | 2.4 | -2.4 | 11.0 | 8.6
CCOc1ccc(NC(=O)c2ccc(N)cc2)cc1 | -6.1 | 70.7* | 0.3 | -3.1 | 21.0 | 45.6 | 22.2
Clc1ccc(/C=C/c2nc3ccccc3[nH]2)cc1 | -6.1 | 96.0* | 0 | -4.3 | 86.7* | 87.9* | 86.0*
Cc1sc2nc(C(C)(C)C)oc(=O)c2c1C | 3.8 | -1.4 | 1 | -2.4 | -8.6 | 6.9 | 1.2
COc1cc(/C=N/Nc2ccccn2)ccc1OCC(C)C | -2.5 | 18.6 | 0.8 | -0.4 | 33.4 | 8.9 | .
Cc1ccc(N=Nc2cc(C)ccc2O)c(C)c1 | -0.3 | . | . | -0.3 | . | -11.5 | .
O=C(NCc1ccco1)c1ccc(-c2csnn2)cc1 | -0.9 | . | . | -0.2 | 15.8 | -2.0 | .
CCOC(=O)N1CCN(C(=O)C[C@@H]2C[C@@]3(C(=O)OC)CC(C)(C)CC=C3N(Cc3ccc4c(c3)OCO4)C2=O)CC1 | . | . | . | . | . | -14.2 | .
CC(NC(=O)C1CCCN1S(=O)(=O)c1ccc2c(c1)n(C)c(=O)c(=O)n2C)c1ccccc1 (centres undefined) | 0.1 | . | . | 0.0 | -8.7 | 15.2 | .
COc1cccc(/C=C/C(=O)Nc2ccc3c(c2)OCCO3)c1OC | -5.0 | 92.6* | 0.1 | -0.9 | 70.5* | 80.5* | 66.4*
O=C(Nc1ccc(-c2cn3ccsc3n2)cc1)C1CC1 | -6.5 | 87.2* | 0.1 | -4.3 | 61.3* | 68.8* | 64.3*
CS(=O)(=O)c1cnc2c(S(=O)(=O)c3ccccc3)cnn2c1N | 2.0 | -3.8 | 1 | -0.4 | -2.9 | 0.4 | .
CN(CCOc1ccccc1)C(=O)c1ccc2c(c1)OCO2 | -0.7 | . | . | -1.0 | . | -4.4 | .
COc1ccc(N(C(C)C(=O)NC2CCCCCC2)S(C)(=O)=O)cc1 (centres undefined) | 3.6 | -8.1 | 1.1 | -0.2 | 0.4 | 4.4 | -1.1
Cn1cnc(S(=O)(=O)N2CCCCC2c2cc(C(=O)NCc3ccc(Cl)c(Cl)c3)no2)c1 (centres undefined) | . | . | . | -0.4 | . | -6.8 | .
